From ChEMBL document CHEMBL1955763, “Antimicrobial activity of sulfonamides containing 5-chloro-2-hydroxybenzaldehyde and 5-chloro-2-hydroxybenzoic acid scaffold” (Eur J Med Chem, 2012)
Values after ≈ are worked out from the molar mass of the structure shown.

What was measured:
[1] = tested on: Staphylococcus epidermidis; test: Antibacterial activity against methicillin-resistant Staphylococcus epidermidis H 6966/08 after 48 hrs by broth microdilution method; format: functional; details: H 6966/08, 48 h
Method in brief: (§1)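 Microdilution broth method modified from M07-A07, in Mueller-Hinton broth at pH 7.4 (±0.2). Compounds were dissolved in DMSO. Inoculum was made in sterile water to 0.5 McFarland (1.5 × 10⁸ CFU/mL). MIC was taken as IC₉₀, meaning ≥90% growth reduction versus the drug-free control. Growth was read visually and by absorbance at 540 nm.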

[2] = Selectivity ratio of IC50 for human HepG2 cell sto MIC90 for Staphylococcus aureus CCM 4516/08; format: functional
Mycobacterium kansasii [3] = test: Antimycobacterial activity against Mycobacterium kansasii 6509/96 after 14 days; format: functional; details: 6509/96, 336 h
Method in brief: (§2)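 Micromethod MIC in Sula semisynthetic medium, with compounds added as DMSO solutions at […]. Incubation at 37 °C. Inocula: M. kansasii 235/80 at dilution 10⁻⁴, clinical isolate 6509/96 at 10⁻⁵.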

Staphylococcus aureus [4] = test: Antibacterial activity against methicillin-resistant Staphylococcus aureus H 5996/08 after 24 hrs by broth microdilution method; format: functional; details: H 5996/08, 24 h; method in brief: as §1
Staphylococcus aureus [5] = test: Antibacterial activity against methicillin-resistant Staphylococcus aureus H 5996/08 after 48 hrs by broth microdilution method; format: functional; details: H 5996/08, 48 h; method in brief: as §1
Mycobacterium kansasii [6] = test: Antimycobacterial activity against Mycobacterium kansasii 6509/96 after 7 days; format: functional; details: 6509/96, 168 h; method in brief: as §2
Mycobacterium avium [7] = test: Antimycobacterial activity against isoniazid-, rifampicin-, ofloxacin-, ethambutol-resistant Mycobacterium avium 330/88 after 21 days; format: functional; details: 330/88, 504 h
Method in brief: (§3)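 Micromethod in Sula semisynthetic medium, with compounds added as DMSO solutions over a two-fold series from 1000 down to 1. Inoculum for M. avium 330/88 was a 10⁻⁵ dilution. Plates were incubated at 37 °C and MIC was read after 14 and 21 days.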

Staphylococcus aureus [8] = test: Antibacterial activity against Staphylococcus aureus CCM 4516/08 after 48 hrs by broth microdilution method; format: functional; details: CCM 4516/08, 48 h
Method in brief: (§4)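 Broth microdilution modified from standard M07-A07 in Mueller-Hinton broth at pH 7.4 (±0.2). Compounds were dissolved in DMSO. Inoculum in sterile water was adjusted to 0.5 McFarland (1.5 × 10⁸ CFU/mL). MIC was taken as IC₉₀, i.e. ≥90% growth reduction versus control, read visually and spectrophotometrically at 540 nm.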

[9] = tested on: Mycobacterium tuberculosis; test: Antimycobacterial activity against Mycobacterium tuberculosis H37Rv 331/88 after 21 days; format: functional; details: H37Rv 331/88, 504 h; method in brief: as §3
Mycobacterium kansasii [10] = test: Antimycobacterial activity against Mycobacterium kansasii 235/80 after 7 days; format: functional; details: 235/80, 168 h; method in brief: as §2
[11] = tested on: Mycobacterium tuberculosis; test: Antimycobacterial activity against Mycobacterium tuberculosis H37Rv 331/88 after 14 days; format: functional; details: H37Rv 331/88, 336 h
[12] = Selectivity ratio of IC50 for human HepG2 cell sto MIC100 for Mycobacterium kansasii 6509/96; format: functional
Mycobacterium kansasii [13] = test: Antimycobacterial activity against Mycobacterium kansasii 6509/96 after 21 days; format: functional; details: 6509/96, 504 h; method in brief: as §2
[14] = tested on: Mycobacterium tuberculosis; test: Antituberculosis activity against Mycobacterium tuberculosis H37Rv after 18 hrs by alamar blue assay; format: functional, organism-based
Mycobacterium kansasii [15] = test: Antimycobacterial activity against Mycobacterium kansasii 235/80 after 21 days; format: functional; details: 235/80, 504 h; method in brief: as §2
Mycobacterium avium [16] = test: Antimycobacterial activity against isoniazid-, rifampicin-, ofloxacin-, ethambutol-resistant Mycobacterium avium 330/88 after 14 days; format: functional; details: 330/88, 336 h; method in brief: as §3
[17] = tested on: Staphylococcus epidermidis; test: Antibacterial activity against methicillin-resistant Staphylococcus epidermidis H 6966/08 after 24 hrs by broth microdilution method; format: functional; details: H 6966/08, 24 h; method in brief: as §1
Mycobacterium kansasii [18] = test: Antimycobacterial activity against Mycobacterium kansasii 235/80 after 14 days; format: functional; details: 235/80, 336 h; method in brief: as §2
[19] = Selectivity ratio of IC50 for human HepG2 cell sto MIC100 for Mycobacterium kansasii 235/80; format: functional
Staphylococcus aureus [20] = test: Antibacterial activity against Staphylococcus aureus CCM 4516/08 after 24 hrs by broth microdilution method; format: functional; details: CCM 4516/08, 24 h; method in brief: as §1
HepG2 = test: Cytotoxicity against human HepG2 cells after 24 hrs by MTS assay; format: cell-based; details: HepG2, 24 h
Method in brief: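 Hep G2 human liver cells (passage 3–4), 10 000 per well, in MEM with 1% glutamine, 10% fetal serum and 1% non-essential amino acids. Compounds were added from DMSO at eight increasing concentrations in quadruplicate. Exposure was 24 h at 37 °C in 5% CO₂, then MTS reagent for 1.5 h. Formazan was read at 490 nm and IC₅₀ derived as 50% of control viability.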

[21] = tested on: Mycobacterium avium complex sp.; test: Antimycobacterial activity against Mycobacterium avium complex; format: functional
Aspergillus fumigatus = test: Antifungal activity against Aspergillus fumigatus 231 after 24 hrs by broth microdilution method; format: functional; details: Aspergillus fumigatus, 231, 24 h
Method in brief: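 Microdilution broth per CLSI M27-A3 (yeasts) or M38-A2 (moulds) in RPMI 1640 with glutamine, buffered to pH 7.0 with 0.165 mol MOPS. Compounds were in DMSO. Final inoculum was 5 × 10³ ± 0.2 CFU/mL. Other conditions matched the antibacterial assay, with MIC as IC₉₀ read visually and at 540 nm. Determined twice, in duplicate.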

Klebsiella pneumoniae [22] = test: Antibacterial activity against Klebsiella pneumoniae D 11750/08 after 24 hrs by broth microdilution method; format: functional; details: D 11750/08, 24 h; method in brief: as §4
Escherichia coli = test: Antibacterial activity against Escherichia coli CCM 4517 after 24 hrs by broth microdilution method; format: functional; details: CCM 4517, 24 h; method in brief: as §4
[23] = Selectivity ratio of IC50 for human HepG2 cell sto MIC90 for methicillin-resistant Staphylococcus aureus H 5996/08; format: functional
Pseudomonas aeruginosa = test: Antibacterial activity against Pseudomonas aeruginosa CCM 1961 after 24 hrs by broth microdilution method; format: functional; details: CCM 1961, 24 h; method in brief: as §4
Klebsiella pneumoniae [24] = test: Antibacterial activity against ESBL-positive Klebsiella pneumoniae J 14368/08 after 24 hrs by broth microdilution method; format: functional; details: J 14368/08, 24 h; method in brief: as §4

| Structure (SMILES) | MIC [1] [µM] | Ratio [2] | MIC (Mycobacterium kansasii [3]) [µM] | MIC (Staphylococcus aureus [4]) [µM] | MIC (Staphylococcus aureus [5]) [µM] | MIC (Mycobacterium kansasii [6]) [µM] | MIC (Mycobacterium avium [7]) [µM] | MIC (Staphylococcus aureus [8]) [µM] | MIC [9] [µM] | MIC (Mycobacterium kansasii [10]) [µM] | MIC [11] [µM] | Ratio [12] | MIC (Mycobacterium kansasii [13]) [µM] | MIC (Mycobacterium kansasii [15]) [µM] | MIC (Mycobacterium avium [16]) [µM] | MIC [17] [µM] | MIC (Mycobacterium kansasii [18]) [µM] | Ratio [19] | MIC (Staphylococcus aureus [20]) [µM] | IC50 (HepG2) [mM] | other results |
| --- | --- | --- | --- | --- | --- | --- | --- | --- | --- | --- | --- | --- | --- | --- | --- | --- | --- | --- | --- | --- | --- |
| Nc1ccc(S(=O)(=O)Nc2nccs2)cc1 [SULFATHIAZOLE] | > 500 | 33.2 | 2 (≈ 0.511 µg/mL) | 62.5 (≈ 16 µg/mL) | 125 (≈ 31.9 µg/mL) | 1 (≈ 0.255 µg/mL) | 62.5 (≈ 16 µg/mL) | 62.5 (≈ 16 µg/mL) | 62.5 (≈ 16 µg/mL) | 2 (≈ 0.511 µg/mL) | 32 (≈ 8.17 µg/mL) | 1040.3 | 2 (≈ 0.511 µg/mL) | 4 (≈ 1.02 µg/mL) | 62.5 (≈ 16 µg/mL) | > 500 | 4 (≈ 1.02 µg/mL) | 1040.3 | 31.2 (≈ 7.98 µg/mL) | 4.16 | IC50 [14]: ≥ 0.005 mM |
| Cc1cc(NS(=O)(=O)c2ccc(N)cc2)no1 [SULFAMETHOXAZOLE] | 500 (≈ 127 µg/mL) | 5.2 | 4 (≈ 1.01 µg/mL) | 62.5 (≈ 15.8 µg/mL) | 250 (≈ 63.3 µg/mL) | 4 (≈ 1.01 µg/mL) | 62.5 (≈ 15.8 µg/mL) | 500 (≈ 127 µg/mL) | 32 (≈ 8.11 µg/mL) | 8 (≈ 2.03 µg/mL) | 32 (≈ 8.11 µg/mL) | 163.9 | 4 (≈ 1.01 µg/mL) | 16 (≈ 4.05 µg/mL) | 32 (≈ 8.11 µg/mL) | 250 (≈ 63.3 µg/mL) | 16 (≈ 4.05 µg/mL) | 163.9 | 250 (≈ 63.3 µg/mL) | 2.62 | MIC50 [21]: 30 µg/mL (≈ 118 µM); MIC80 [21]: 30 µg/mL (≈ 118 µM); MIC (Aspergillus fumigatus): 250 µM (≈ 63.3 µg/mL); MIC (Klebsiella pneumoniae [22]): ≥ 500 µM; MIC (Escherichia coli): ≥ 500 µM; Ratio [23]: 5.2; MIC (Pseudomonas aeruginosa): ≥ 500 µM; MIC (Klebsiella pneumoniae [24]): ≥ 500 µM |
